Published values from different studies.
Cell line: SW480
Effect on: cell growth or viability

| Compound | technique | time | measurement | value |
| --- | --- | --- | --- | --- |
| C=CCNC1=C2C[C@@H](C)C[C@H](OC)[C@H](O)[C@@H](C)/C=C(\C)[C@H](OC(N)=O)[C@@H](OC)/C=C\C=C(/C)C(=O)NC(=CC1=O)C2=O | MTT | – | IC50 | 0.657 µM |
| CC[C@H](C)C(=O)O[C@H]1C[C@@H](C)C=C2C=C[C@H](C)[C@H](CC[C@@H]3C[C@@H](O)CC(=O)O3)[C@H]21 | SRB | 72 h | IC50 | 8.85 mg/L |
| Cc1cc2c(cc1N1C(=O)c3cccc4c(CCCO)ccc(c34)C1=O)n(C)c(=O)n2C (racemic) | resazurin | – | GI50 | > 10 µM |
| COC1=C2C[C@@H](C)C[C@H](OC)[C@H](O)[C@@H](C)/C=C(\C)[C@H](OC(N)=O)[C@@H](OC)/C=C\C=C(/C)C(=O)NC(=CC1=O)C2=O | MTT | – | IC50 | 0.308 µM |
| CC(C)C[C@H](NC(=O)[C@H](Cc1ccccc1)NC(=O)c1cnccn1)B(O)O | ATP luminescence | – | IC50 | 0.0086 µM |
| COc1cc([C@@H]2c3cc4c(cc3[C@@H](O[C@@H]3O[C@@H]5CO[C@@H](C)O[C@H]5[C@H](O)[C@H]3O)[C@H]3COC(=O)[C@H]23)OCO4)cc(OC)c1O | MTT | 48 h | IC50 | 17.1 µM |
| COc1cc(Nc2nccc(-c3cnn4nc(OC)ccc34)n2)cc(C(F)(F)F)c1 | ATP luminescence | – | IC50 | 0.72 µM |
| O=C(O)C[C@H](O)C[C@H](O)/C=C/c1c(C2CC2)nc2ccccc2c1-c1ccc(F)cc1 | SRB | 72 h | IC50 | 32.3 mg/L |
